Consider three substances from publication PMC7080202 (Medicinal Chemistry Research, 2013).

Where two headings read alike, the source gives them in different places.

One series relates to Vero cell cultures. Nature of the series: Cytotoxicity. The series is classed as cell-based. The method in brief:
(§1)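 Cell cultures incubated with varying concentrations of test compound, then examined by microscopy. MCC is the lowest concentration that causes a microscopically detectable alteration of normal cell morphology. HEL, Vero and HeLa lines were monitored regularly for mycoplasma and found free of it.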

Series [1] concerns Herpes simplex virus-1 (KOS). Put plainly: microbe, parasite or virus in culture. Type of series: cell-based, herpes simplex virus type 1. Conditions: read-out: EC50 Herpes simplex virus-1 (KOS); HEL cell culture.
The subject of series [2] is Coxsackie virus B4. Nature of the series: microbe, parasite or virus in culture. To be noted: read-out: Antiviral activity EC50 Coxsackie virus B4; Vero cell cultures. Type of series: cell-based.
The subject of another series is Influenza B. Nature of the series: Anti-influenza virus activity, influenza B in MDCK cells. To be noted: read-out: Antiviral EC50 Influenza B MTS; MDCK cells; MTS. The series is classed as cell-based, influenza B virus B/Hong Kong/5/72.
The next series concerns Feline herpes virus. Nature of the series: Antiviral CPE assay, feline herpes virus in CRFK cells. The series is classed as cell-based. Conditions: read-out: EC50 Feline herpes virus; CRFK cell culture.
Series [3] relates to Vesicular stomatitis virus. Nature of the series: microbe, parasite or virus in culture. The series is classed as cell-based. Conditions: read-out: EC50 Vesicular stomatitis virus.
The next series deals with Influenza A H1N1 subtype. Nature of the series: Anti-influenza virus activity, influenza A H1N1 in MDCK cells. The series is classed as cell-based, influenza A virus A/Puerto Rico/8/34 (H1N1). To be noted: for EC50: read-out: Antiviral EC50 Influenza A H1N1 subtype MTS, MDCK cells, MTS.
Another series deals with Punta Toro virus. Nature of the series: microbe, parasite or virus in culture. Type of series: cell-based. To be noted: read-out: Antiviral activity EC50 Punta Toro virus; Vero cell cultures.
Another series relates to Feline corona virus. Nature of the series: Antiviral CPE assay, feline corona virus in CRFK cells. Type of series: cell-based, feline coronavirus (FIPV). To be noted: read-out: EC50 Feline corona virus; CRFK cell culture.
In a further series the test system is Para-influenza-3 virus. Put plainly: organism not typed. Conditions: read-out: Antiviral activity EC50 Para-influenza-3 virus. The series is classed as cell-based, parainfluenza-3 virus.
The subject of series [4] is Vesicular stomatitis virus. The series is classed as cell-based. To be noted: read-out: Antiviral activity EC50 Vesicular stomatitis virus.
In a further series the test system is Influenza A H3N2 subtype. Nature of the series: Anti-influenza virus activity, influenza A H3N2 in MDCK cells. The series is classed as cell-based, influenza A virus A/Hong Kong/7/87 (H3N2). Conditions: read-out: Antiviral EC50 Influenza A H3N2 subtype MTS.
A further series concerns Vaccinia virus. Nature of the series: microbe, parasite or virus in culture. The series is classed as cell-based. Conditions: read-out: EC50 Vaccinia virus.
Series [5] deals with Coxsackie virus B4. Put plainly: microbe, parasite or virus in culture. Type of series: cell-based. To be noted: read-out: Antiviral activity EC50 Coxsackie virus B4; HeLa cell cultures.
Series [6] deals with Crandell-Rees feline kidney cells. Put plainly: Cytotoxicity. Type of series: cell-based.
The next series has as its system HeLa cell cultures. Nature of the series: Cytotoxicity. The series is classed as cell-based. The gist of the method:
as §1

The test system of series [7] is Herpes simplex virus-1TK-KOS ACV^r. Nature of the series: microbe, parasite or virus in culture. Conditions: read-out: EC50 Herpes simplex virus-1TK-KOS ACV^r; HEL cell culture. Type of series: cell-based, herpes simplex virus type 1.
In the next series the test system is Sindbis virus. Put plainly: microbe, parasite or virus in culture. Type of series: cell-based. Conditions: read-out: Antiviral activity EC50 Sindbis virus; Vero cell cultures.
The test system of series [8] is Human embryonic lung cell cultures. Put plainly: Cytotoxicity. The series is classed as cell-based. The gist of the method:
as §1

Series [9] relates to Herpes simplex virus-2 (G). Nature of the series: microbe, parasite or virus in culture. Type of series: cell-based, herpes simplex virus type 2. To be noted: read-out: EC50 Herpes simplex virus-2 (G); HEL cell culture.
In the next series the test system is MDCK cells. Conditions: for Cytotoxicity Minimum cytotoxic concentration: microscopically detectable alteration of normal cell morphology; for CC50: read-out: Cytotoxicity CC50, MTS assay.
The subject of another series is Reovirus-1. Put plainly: organism not typed. Conditions: read-out: Antiviral activity EC50 Reovirus-1; Vero cell cultures. Type of series: cell-based.

What is called EC50 is the concentration that produces a half-maximal response. One may read the CC50 as the concentration giving 50% cytotoxicity. For the substance “1-{[(4-Nitrophenyl)methylidene]amino}-3-{[(3Z)-2-oxo-2,3-dihydro-1H-indol-3-ylidene]amino}thiourea [4d]”, the Minimum cytotoxic concentration with Vero cell cultures was 100 µM; in series [6] it was >100 µM; with HeLa cell cultures, >100 µM; in [8], 100 µM. For the same substance, the EC50 was > 100 µM in [1]; > 20 µM in the series with Coxsackie virus B4 [2]; > 100 µM in the series with Influenza B; > 100 µM with Feline herpes virus; > 100 µM in series [3]; > 100 µM in the series on Influenza A H1N1 subtype. The EC50 in the series with Punta Toro virus is > 20 µM; with Feline corona virus, > 100 µM; in the series on Para-influenza-3 virus it was > 20 µM; in series [4] it was > 100 µM; with Influenza A H3N2 subtype, > 100 µM; with Vaccinia virus it was > 100 µM. For the same substance, the EC50 in the series with Coxsackie virus B4 [5] was > 100 µM; in series [7], > 100 µM; with Sindbis virus, > 20 µM; in series [9], > 100 µM; in the series on Reovirus-1 it was > 20 µM. Also, the “Cytotoxicity Minimum cytotoxic concentration” value in the series with MDCK cells is given as >100. In the series on MDCK cells, the CC50 is > 100 µM.
For “1-({[4-(dimethylamino)phenyl]methylidene}amino)-3-{[(3Z)-2-oxo-2,3-dihydro-1H-indol-3-ylidene]amino}thiourea [4c]”, the Minimum cytotoxic concentration is >100 µM in the series with Vero cell cultures, >100 µM in series [6], >100 µM in the series with HeLa cell cultures and ≥100 µM in series [8]. For the same substance, the EC50 (in series [1]; with Coxsackie virus B4 [2]; in the series with Influenza B; in the series on Feline herpes virus; in series [3]; in the series on Influenza A H1N1 subtype) was > 100 µM throughout. Moreover, the EC50 (in the series on Punta Toro virus; in the series with Feline corona virus; in the series on Para-influenza-3 virus; in [4]; in the series with Influenza A H3N2 subtype; in the series on Vaccinia virus) was > 100 µM each time. The EC50 (in the series with Coxsackie virus B4 [5]; in [7]; in the series with Sindbis virus; in series [9]; in the series on Reovirus-1) was > 100 µM throughout. For the same substance, the “Cytotoxicity Minimum cytotoxic concentration” value in the series with MDCK cells is recorded as >100. Besides, the CC50 in the series on MDCK cells is > 100 µM.
Turning to “1-{[(3,4-Dimethoxyphenyl)methylidene]amino}-3-{[(3Z)-2-oxo-2,3-dihydro-1H-indol-3-ylidene]amino}thiourea [4f]”, the Minimum cytotoxic concentration with Vero cell cultures was ≥20 µM; in series [6], 100 µM; in the series with HeLa cell cultures, >100 µM; in series [8], 100 µM. For the same substance, the EC50 in series [1] was > 20 µM; in the series on Coxsackie virus B4 [2] it was > 20 µM; in the series with Influenza B, 37 ± 8.75 µM; in the series on Feline herpes virus, > 100 µM; in [3], > 20 µM; in the series on Influenza A H1N1 subtype, 37 ± 25 µM. Moreover, the EC50 in the series with Punta Toro virus was > 20 µM; with Feline corona virus it was > 100 µM; in the series on Para-influenza-3 virus, > 20 µM; in series [4] it was > 100 µM; in the series with Influenza A H3N2 subtype, 27 ± 7.3 µM; with Vaccinia virus, > 20 µM. Also, the EC50 in the series on Coxsackie virus B4 [5] is > 100 µM; in [7], > 20 µM; with Sindbis virus, > 20 µM; in [9], > 20 µM; in the series on Reovirus-1 it was > 20 µM. Also, in the series on Influenza A H1N1 subtype (H1N1, H3N2 and influenza B, below the non-toxic concentration of 100 µM), the “anti-influenza activity (in words)” value is recorded as “some activity”. For the same substance, the “Cytotoxicity Minimum cytotoxic concentration” value in the series with MDCK cells was >100. Besides, in the series with MDCK cells, the CC50 is > 100 µM.
